Results from ChEMBL document CHEMBL2406932, “Heteroaromatic and aniline derivatives of piperidines as potent ligands for vesicular acetylcholine transporter” (J Med Chem, 2013).

Legend:
[1] = target: T1, Vesicular acetylcholine transporter (Homo sapiens, UniProt Q16572); assay: Displacement of (-)-[3H]vesamicol from human VAChT expressed in rat PC12 cell membrane after 20 hrs; assay type: cell membranes, PC-12
T1 sequence (Q16572 whole entry): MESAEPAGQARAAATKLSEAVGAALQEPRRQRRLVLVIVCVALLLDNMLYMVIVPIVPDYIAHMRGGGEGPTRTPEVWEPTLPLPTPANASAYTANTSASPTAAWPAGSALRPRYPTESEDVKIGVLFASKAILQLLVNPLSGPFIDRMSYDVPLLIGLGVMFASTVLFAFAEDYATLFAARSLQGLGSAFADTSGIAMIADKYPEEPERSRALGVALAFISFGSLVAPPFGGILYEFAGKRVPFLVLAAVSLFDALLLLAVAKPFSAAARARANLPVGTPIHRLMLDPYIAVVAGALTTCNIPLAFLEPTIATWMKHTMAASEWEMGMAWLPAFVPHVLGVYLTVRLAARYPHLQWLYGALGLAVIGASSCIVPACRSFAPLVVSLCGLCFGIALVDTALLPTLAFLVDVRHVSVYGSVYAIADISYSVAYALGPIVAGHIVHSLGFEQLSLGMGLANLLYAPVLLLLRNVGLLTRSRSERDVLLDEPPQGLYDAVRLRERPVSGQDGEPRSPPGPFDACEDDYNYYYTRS

Brain [2] = assay: Ratio of drug uptake in Sprague-Dawley rat brain in absence of cyclosporin A to drug uptake in Sprague-Dawley rat brain in presence of cyclosporin A; assay type: ADME, tissue-based; details: in vivo
Procedure, shortened: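 Cyclosporine A (Sandimmune diluted 1:1 with saline) was given i.v. at 25 mg/kg 30 min before the radioligand. Rats were euthanized 30 min after tracer injection. Groups were compared with controls by Student t test (n=4).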

[3] = target: Sigma non-opioid intracellular receptor 1 (Cavia porcellus, UniProt Q60492); assay: Displacement of (+)- [3H]pentazocine from sigma 1 receptor expressed in guinea pig brain membrane homogenates by scintillation counting analysis; assay type: cell membranes
Chain of Sigma non-opioid intracellular receptor 1 (Q60492 whole entry): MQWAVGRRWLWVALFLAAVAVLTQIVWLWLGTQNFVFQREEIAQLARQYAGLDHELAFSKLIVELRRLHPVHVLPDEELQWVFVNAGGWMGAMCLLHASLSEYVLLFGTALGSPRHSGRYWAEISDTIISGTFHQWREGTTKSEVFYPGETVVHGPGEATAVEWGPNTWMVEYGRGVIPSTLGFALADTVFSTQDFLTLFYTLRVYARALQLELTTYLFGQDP

Muscle tissue [4] = assay: Biodistribution in Sprague-Dawley rat muscle at 350 uCi, iv after 30 mins; assay type: ADME, organism-based; details: in vivo, 0.5 h
Thalamus [5] = assay: Biodistribution in Sprague-Dawley rat thalamus at 350 uCi, iv after 30 mins; assay type: ADME, organism-based; details: in vivo, 0.5 h
Kidney [6] = assay: Biodistribution in Sprague-Dawley rat kidney at 350 uCi, iv after 5 mins; assay type: ADME, organism-based; details: in vivo
Heart [7] = assay: Biodistribution in Sprague-Dawley rat heart at 350 uCi, iv after 30 mins in presence of cyclosporin A; assay type: ADME, organism-based; details: in vivo, 0.5 h
Brain [8] = assay: Biodistribution in Sprague-Dawley rat brain at 350 uCi, iv after 5 mins; assay type: ADME, organism-based; details: in vivo
Muscle tissue [9] = assay: Biodistribution in Sprague-Dawley rat muscle at 350 uCi, iv after 30 mins in presence of cyclosporin A; assay type: ADME, organism-based; details: in vivo, 0.5 h
[10] = Biodistribution in cynomolgus monkey striatum at 5 to 7 mCi, iv after 10 mins by microPET analysis; assay type: ADME, organism-based, Macaca fascicularis; details: in vivo
Procedure, shortened: (§1)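 Male cynomolgus monkeys (4–6 kg) were fasted 12 h, induced with ketamine (10 mg/kg) and glycopyrrolate (0.13 mg/kg) i.m., intubated and kept on 0.75–2.0% isoflurane. After attenuation-correction transmission scans, 5–7 mCi of tracer was given via venous catheter and a 100 min dynamic microPET scan was acquired. MRI-coregistered regions of interest yielded time-activity curves; n = 3.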

Lung [11] = assay: Biodistribution in Sprague-Dawley rat lung at 350 uCi, iv after 5 mins; assay type: ADME, organism-based; details: in vivo
Hippocampus [12] = assay: Biodistribution in Sprague-Dawley rat hippocampus at 350 uCi, iv after 30 mins; assay type: ADME, organism-based; details: in vivo, 0.5 h
Rattus norvegicus [13] = assay: Biodistribution in Sprague-Dawley rat fat at 350 uCi, iv after 30 mins in the presence of cyclosporin A; assay type: ADME, organism-based, Adipose tissue; details: in vivo, 0.5 h
Cortex [14] = assay: Biodistribution in Sprague-Dawley rat cortex at 350 uCi, iv after 30 mins; assay type: ADME, organism-based; details: in vivo, 0.5 h
Heart [15] = assay: Biodistribution in Sprague-Dawley rat heart at 350 uCi, iv after 5 mins; assay type: ADME, organism-based; details: in vivo
Blood [16] = assay: Biodistribution in Sprague-Dawley rat blood at 350 uCi, iv after 5 mins; assay type: ADME, organism-based; details: in vivo
Striatum [17] = assay: Biodistribution in Sprague-Dawley rat striatum at 350 uCi, iv after 30 mins in presence of cyclosporin A; assay type: ADME, organism-based; details: in vivo, 0.5 h
Hippocampus [18] = assay: Biodistribution in Sprague-Dawley rat hippocampus at 350 uCi, iv after 30 mins in presence of cyclosporin A; assay type: ADME, organism-based; details: in vivo, 0.5 h
Rattus norvegicus [19] = assay: Biodistribution in Sprague-Dawley rat fat at 350 uCi, iv after 5 mins; assay type: ADME, organism-based, Adipose tissue; details: in vivo
Liver [20] = assay: Biodistribution in Sprague-Dawley rat liver at 350 uCi, iv after 30 mins; assay type: ADME, organism-based; details: in vivo, 0.5 h
Kidney [21] = assay: Biodistribution in Sprague-Dawley rat kidney at 350 uCi, iv after 30 mins in the presence of cyclosporin A; assay type: ADME, organism-based; details: in vivo, 0.5 h
Rattus norvegicus [22] = assay: Biodistribution in Sprague-Dawley rat brain stem at 350 uCi, iv after 30 mins; assay type: ADME, organism-based; details: in vivo, 0.5 h
Pancreas [23] = assay: Biodistribution in Sprague-Dawley rat pancreas at 350 uCi, iv after 30 mins in the presence of cyclosporin A; assay type: ADME, organism-based; details: in vivo, 0.5 h
Cerebellum [24] = assay: Biodistribution in Sprague-Dawley rat cerebellum at 350 uCi, iv after 30 mins in presence of cyclosporin A; assay type: ADME, organism-based; details: in vivo, 0.5 h
Lung [25] = assay: Biodistribution in Sprague-Dawley rat lung at 350 uCi, iv after 30 mins; assay type: ADME, organism-based; details: in vivo, 0.5 h
Brain [26] = assay: (§2) Biodistribution in Sprague-Dawley rat brain at 350 uCi, iv after 30 mins; assay type: ADME, organism-based; details: in vivo, 0.5 h
Spleen [27] = assay: Biodistribution in Sprague-Dawley rat spleen at 350 uCi, iv after 30 mins in the presence of cyclosporin A; assay type: ADME, organism-based; details: in vivo, 0.5 h
Brain [28] = assay: Biodistribution in Sprague-Dawley rat brain at 350 uCi, iv after 30 mins in presence of cyclosporin A; assay type: ADME, organism-based; details: in vivo, 0.5 h
Liver [29] = assay: Biodistribution in Sprague-Dawley rat liver at 350 uCi, iv after 5 mins; assay type: ADME, organism-based; details: in vivo
Spleen [30] = assay: Biodistribution in Sprague-Dawley rat spleen at 350 uCi, iv after 30 mins; assay type: ADME, organism-based; details: in vivo, 0.5 h
Lung [31] = assay: Biodistribution in Sprague-Dawley rat lung at 350 uCi, iv after 30 mins in presence of cyclosporin A; assay type: ADME, organism-based; details: in vivo, 0.5 h
Rattus norvegicus [32] = assay: Biodistribution in Sprague-Dawley rat fat at 350 uCi, iv after 30 mins; assay type: ADME, organism-based, Adipose tissue; details: in vivo, 0.5 h
Muscle tissue [33] = assay: Biodistribution in Sprague-Dawley rat muscle at 350 uCi, iv after 5 mins; assay type: ADME, organism-based; details: in vivo
Cerebellum [34] = assay: Biodistribution in Sprague-Dawley rat cerebellum at 350 uCi, iv after 30 mins; assay type: ADME, organism-based; details: in vivo, 0.5 h
Liver [35] = assay: Biodistribution in Sprague-Dawley rat liver at 350 uCi, iv after 30 mins in presence of cyclosporin A; assay type: ADME, organism-based; details: in vivo, 0.5 h
Spleen [36] = assay: Biodistribution in Sprague-Dawley rat spleen at 350 uCi, iv after 5 mins; assay type: ADME, organism-based; details: in vivo
Striatum [37] = assay: Biodistribution in Sprague-Dawley rat striatum at 350 uCi, iv after 30 mins; assay type: ADME, organism-based; details: in vivo, 0.5 h
[38] = Biodistribution in cynomolgus monkey striatum at 5 to 7 mCi, iv up to 100 mins by microPET analysis; assay type: ADME, organism-based, Macaca fascicularis; details: in vivo; procedure, shortened: as §1
Blood [39] = assay: Biodistribution in Sprague-Dawley rat blood at 350 uCi, iv after 30 mins in presence of cyclosporin A; assay type: ADME, organism-based; details: in vivo, 0.5 h
Macaca fascicularis = assay: Ratio of drug level in cynomolgus monkey […] at 5 to 7 mCi, iv after 70 mins; details: in vivo
Brain [40] = assay: as §2; assay type: ADME, organism-based; details: in vivo, 0.5 h; remark: listed apart in the source
[41] = Displacement of [3H]DTG from sigma 2 receptor in rat liver membrane homogenates after 120 mins by scintillation counting analysis; assay type: cell membranes
Procedure, shortened: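 Rat liver membrane homogenate (~300 µg protein) with ~5 nM [3H]DTG plus 1 µM (+)-pentazocine to block sigma-1 sites, 120 min at room temperature, pH 7.4 Tris buffer. Nonspecific binding taken with 10 µM haloperidol. Filtration and scintillation counting.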

Thalamus [42] = assay: Biodistribution in Sprague-Dawley rat thalamus at 350 uCi, iv after 30 mins in presence of cyclosporin A; assay type: ADME, organism-based; details: in vivo, 0.5 h
Blood [43] = assay: Biodistribution in Sprague-Dawley rat blood at 350 uCi, iv after 30 mins; assay type: ADME, organism-based; details: in vivo, 0.5 h
Pancreas [44] = assay: Biodistribution in Sprague-Dawley rat pancreas at 350 uCi, iv after 5 mins; assay type: ADME, organism-based; details: in vivo
Pancreas [45] = assay: Biodistribution in Sprague-Dawley rat pancreas at 350 uCi, iv after 30 mins; assay type: ADME, organism-based; details: in vivo, 0.5 h
Rattus norvegicus [46] = assay: Biodistribution in Sprague-Dawley rat brain stem at 350 uCi, iv after 30 mins in presence of cyclosporin A; assay type: ADME, organism-based; details: in vivo, 0.5 h
Heart [47] = assay: Biodistribution in Sprague-Dawley rat heart at 350 uCi, iv after 30 mins; assay type: ADME, organism-based; details: in vivo, 0.5 h
Brain [48] = assay: Biodistribution in Sprague-Dawley rat brain at 350 uCi, iv after 30 mins in the presence of cyclosporin A; assay type: ADME, organism-based; details: in vivo, 0.5 h
Kidney [49] = assay: Biodistribution in Sprague-Dawley rat kidney at 350 uCi, iv after 30 mins; assay type: ADME, organism-based; details: in vivo, 0.5 h
Cortex [50] = assay: Biodistribution in Sprague-Dawley rat cortex at 350 uCi, iv after 30 mins in presence of cyclosporin A; assay type: ADME, organism-based; details: in vivo, 0.5 h
PC-12 [51] = assay: Selectivity ratio, ratio of Ki for sigma 2 receptor in rat liver homogenates to Ki for human VAChT expressed in rat PC12 cells; assay type: cell-based
PC-12 [52] = assay: Selectivity ratio, ratio of Ki for sigma 1 receptor in guinea pig brain homogenates to Ki for human VAChT expressed in rat PC12 cells; assay type: cell-based

Nc1ccc(C(=O)C2CCN([C@@H]3Cc4ccccc4C[C@H]3O)CC2)cc1 (racemic)
Ki ([1]; pc-12): 1.68 nM

O=C(c1cccs1)C1CCN([C@@H]2Cc3ccccc3C[C@H]2O)CC1 (racemic)
Ki [1]: 5 nM

[11CH3]Nc1ccc(C(=O)C2CCN([C@H]3Cc4ccccc4C[C@@H]3O)CC2)cc1
Ratio (Brain [2]): 2.2
Ki [3]: 992 nM
Drug uptake (Muscle tissue [4]): Active
Drug uptake (Thalamus [5]): 0.293 % ID/g
Drug uptake (Kidney [6]): 1.47 % ID/g
Drug uptake (Heart [7]): Active
Drug uptake (Brain [8]): 0.57 % ID/g
Drug uptake (Muscle tissue [9]): Active
Drug uptake [10]: Active
Drug uptake (Lung [11]): 1.77 % ID/g
Drug uptake (Hippocampus [12]): 0.265 % ID/g
Drug uptake (Rattus norvegicus [13]): Active
Drug uptake (Cortex [14]): 0.262 % ID/g
Drug uptake (Heart [15]): 0.49 % ID/g
Drug uptake (Blood [16]): 0.34 % ID/g
Drug uptake (Striatum [17]): 1.02 % ID/g
Drug uptake (Hippocampus [18]): 0.562 % ID/g
Drug uptake (Rattus norvegicus [19]): 0.18 % ID/g
Drug uptake (Liver [20]): 2.44 % ID/g
Drug uptake (Kidney [21]): 1.21 % ID/g
Drug uptake (Rattus norvegicus [22]): 0.245 % ID/g
Drug uptake (Pancreas [23]): Active
Drug uptake (Cerebellum [24]): 0.404 % ID/g
Drug uptake (Lung [25]): Active
Drug uptake (Brain [26]): Active
Drug uptake (Spleen [27]): Active
Drug uptake (Brain [28]): 0.596 % ID/g
Drug uptake (Liver [29]): 3.45 % ID/g
Drug uptake (Spleen [30]): Active
Drug uptake (Lung [31]): Active
Drug uptake (Rattus norvegicus [32]): Active
Drug uptake (Muscle tissue [33]): 0.22 % ID/g
Drug uptake (Cerebellum [34]): 0.157 % ID/g
Drug uptake (Liver [35]): Active
Drug uptake (Spleen [36]): 1.19 % ID/g
Drug uptake (Striatum [37]): 0.593 % ID/g
Drug uptake [38]: Active
Drug uptake (Blood [39]): Active
Ratio (Macaca fascicularis): > 2.5
Drug uptake (Brain [40]): 0.272 % ID/g
Ki [1]: 0.78 nM
Ki [41]: 11400 nM
Drug uptake (Thalamus [42]): 0.6 % ID/g
Drug uptake (Blood [43]): Active
Drug uptake (Pancreas [44]): 0.89 % ID/g
Drug uptake (Pancreas [45]): Active
Drug uptake (Rattus norvegicus [46]): 0.577 % ID/g
Drug uptake (Heart [47]): Active
Drug uptake (Brain [48]): Active
Drug uptake (Kidney [49]): Active
Drug uptake (Cortex [50]): 0.637 % ID/g

COc1ccc(C(=O)C2CCN([C@@H]3Cc4c(N)cccc4C[C@H]3O)CC2)cn1 (racemic)
Ki [3]: 5680 nM
Ratio Ki (PC-12 [51]): 220
Ratio Ki (PC-12 [52]): 120
Ki [1]: 23.3 nM
Ki [41]: 10800 nM
